Published values gathered from unrelated publications.
Target: Mitogen-activated protein kinase kinase kinase kinase 4 (MAP4K4, Homo sapiens, UniProt O95819)

SMILES	assay	setting	remaining binding [%]
N[C@@H]1CCN(c2nccc(-c3cnn4ncccc34)n2)C1	binding	1 µM	100
O=C(NCC1CCOCC1)c1n[nH]cc1NC(=O)c1c(F)cccc1F	binding, competition with immobilised ligand	1 µM	91
O=C(NS(=O)(=O)c1ccc(NCC2CCOCC2)c([N+](=O)[O-])c1)c1ccc(N2CCN(Cc3ccc(C(F)(F)F)cc3-c3ccc(Cl)cc3)CC2)cc1Oc1cnc2[nH]ccc2c1	cell-free assay, competition with immobilised ligand	1 µM	95
c1cnn2ncc(-c3ccnc(N4CCC45COC5)n3)c2c1	binding	1 µM	77
CCCOc1ccc([C@H]2[C@H](C(=O)O)[C@@H](c3ccc4c(c3)OCO4)CN2CC(=O)Nc2c(CC)cccc2CC)cc1	cell-free assay, competition with immobilised ligand	1 µM	90
CN(CCCC(F)(F)F)c1nccc(-c2cnn3ncccc23)n1	binding	1 µM	100
O=C(c1ccc(Nc2nccc(-c3cc4ccccc4s3)n2)cc1)N1CCC(N2CCCC2)CC1	binding, competition with immobilised ligand	1 µM	40
CCN1CCN(Cc2ccc(C(=O)Nc3ccc(C)c(Oc4ccc5c(c4)CC(=O)N5)c3)cc2C(F)(F)F)CC1	binding, competition with immobilised ligand	1 µM	88
O=C(NCCCC1CCCCC1)c1ccc(CNC(=O)c2cnn(-c3ccccc3)c2C(F)(F)F)cc1	cell-free assay, competition with immobilised ligand	0.1 µM	81
CN(C)c1nccc(-c2cnn3ncccc23)n1	binding	1 µM	87
COc1cnc(Nc2cccc(S(N)(=O)=O)c2)nc1N1CCN(c2ccccc2)CC1	binding, competition with immobilised ligand	1 µM	87
C[C@@H](c1ccc(-n2cnc3c(N)ncnc32)cc1)N1CCc2nn(C)c(Cc3ccccc3)c2C1=O	binding, competition with immobilised ligand	0.1 µM	97
COc1cnc(Nc2cccc(S(N)(=O)=O)c2)nc1N1CCN(c2ccccc2)C(=O)C1	binding, competition with immobilised ligand	1 µM	100
O=C(NCCCN1CCOCC1)c1ccc(Nc2ncc(Cl)c(-c3ccc(Cl)s3)n2)cc1	binding, competition with immobilised ligand	1 µM	67
FC(F)(F)Oc1cccc(-c2cnc3ccc(-c4ccncc4)nn23)c1	cell-free assay, competition with immobilised ligand	5 µM	49
Cc1c(C(=O)O)cc(-c2ccc(C3CCNCC3)cc2)c2ccc(-c3ccc(C(F)(F)F)cc3)cc12	binding, competition with immobilised ligand	1 µM	76
Cc1cnc(Nc2ccc(C(=O)N3CCC(N4CCCC4)CC3)cc2)nc1-c1cc2ccccc2s1	binding, competition with immobilised ligand	1 µM	67
Cc1nccc(COC(=O)N2C[C@@H]3[C@@H](CNC(=O)c4ccc5[nH]nnc5c4)[C@@H]3C2)n1	cell-free assay, competition with immobilised ligand	1 µM	99
COc1ccnn2ncc(-c3ccnc(N(C)C)n3)c12	binding	1 µM	93
CS(=O)(=O)NCC[C@H](NC(=O)c1cncc2c1cnn2-c1ccc(F)cc1)c1ccnc(S(C)(=O)=O)c1	cell-free assay, competition with immobilised ligand	1 µM	86
Cc1cnn2ncc(-c3ccnc(N(C)C)n3)c2c1	binding	1 µM	100
